Test results as given in ChEMBL document CHEMBL3091404, “Isoquinoline derivatives as potent CRTH2 antagonists: design, synthesis and SAR” (Bioorg Med Chem, 2013).

Assays:
[1] = target: T1, Prostaglandin D2 receptor 2 (Homo sapiens, UniProt Q9Y5Y4); assay: Antagonist activity at human CRTH2 transfected in human KB8 cells assessed as inhibition of PGD2-induced increase in intracellular Ca2+ by fluo-4AM dye-based assay; type: functional, cell-based
T1 sequence (Q9Y5Y4 whole entry): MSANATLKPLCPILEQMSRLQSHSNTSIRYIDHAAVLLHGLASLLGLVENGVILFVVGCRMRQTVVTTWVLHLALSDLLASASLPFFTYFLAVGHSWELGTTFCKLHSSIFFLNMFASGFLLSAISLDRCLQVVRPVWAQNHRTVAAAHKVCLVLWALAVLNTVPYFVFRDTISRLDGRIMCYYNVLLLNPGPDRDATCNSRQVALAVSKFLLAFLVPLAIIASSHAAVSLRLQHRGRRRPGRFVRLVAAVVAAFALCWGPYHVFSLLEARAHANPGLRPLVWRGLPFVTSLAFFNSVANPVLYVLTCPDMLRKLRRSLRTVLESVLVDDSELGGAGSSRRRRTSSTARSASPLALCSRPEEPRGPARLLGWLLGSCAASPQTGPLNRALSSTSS
How it was run: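 Cells loaded with 1 µM Fluo-4 AM for 30 min at 37 °C in the dark, washed, resuspended in HBSS with 10 mM HEPES pH 7.3 and 1 mM CaCl₂ (2 × 10⁵ cells/100 µl). Compound added with 100 nM PGD₂; [Ca²⁺]i rise read on FDSS6000. IC₅₀ from ten-point half-log concentration–response curves, mean of two or more independent experiments.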

[2] = target: T1, Prostaglandin D2 receptor 2; assay: Displacement of [3H]PGD2 from human CRTH2 transfected in CHO cells by liquid scintillation counting analysis; type: cell-based
How it was run: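 Transfected cells washed and suspended in HBSS with 10 mM HEPES pH 7.3 (2 × 10⁵ cells/100 µl), incubated with 5 nM ³H-PGD₂ for 60 min on ice. Vacuum filtration through GF/C glass fiber filters, four washes with ice-cold PBS containing 0.1% BSA. IC₅₀ from ten-point half-log concentration–response curves, mean of two or more independent experiments.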

[3] = Antagonist activity at CRTH2 in human TH2 cells assessed as inhibition of PGD2-induced chemotaxis after 1 hr by hemocytometry

Row | SMILES | IC50 [1] | IC50 [2] | IC50 [3]
1 | O=C(O)Cc1cnc(C(=O)c2ccc(NC(=O)c3cscn3)cc2)c2ccccc12 | > 1000 nM | 67 nM | 
2 | CC(C)(C(=O)O)c1cnc(C(=O)c2ccc(C(=O)NCCc3ccc(Cl)cc3)cc2)c2ccccc12 | > 1000 nM |  | 
3 | O=C(O)Cc1cnc(C(=O)c2ccc(NC(=O)Cc3ccc(Cl)c(Cl)c3)cc2)c2ccccc12 | 30 nM | 15 nM | 
4 | O=C(O)COc1cnc(C(=O)c2ccc(C(=O)NCCc3ccc(Cl)cc3)cc2)c2ccccc12 | 100 nM |  | 
5 | O=C(O)Cc1cnc(C(=O)c2ccc(NC(=O)c3cccnn3)cc2)c2ccccc12 | > 1000 nM | 322 nM | 
6 | O=C(O)Cc1cnc(C(=O)c2ccc(OCCCc3ccc(Cl)cc3)cc2)c2ccccc12 | 85 nM | 11 nM | 
7 | O=C(O)Cc1cnc(C(=O)c2ccc(NC(=O)Nc3ccc(Cl)c(Cl)c3)cc2)c2ccccc12 | 36 nM | 13 nM | 
8 | O=C(O)Cc1cnc(C(=O)c2ccc(NCc3ccc(Cl)c(Cl)c3)cc2)c2ccccc12 | 43 nM |  | 
9 | O=C(O)Cc1cnc(C(=O)c2ccc(OCCc3ccc(Cl)cc3)cc2)c2ccccc12 | 130 nM | 12 nM | 
10 | O=C(O)Cc1cnc(C(=O)c2ccc(NC(=O)C3CCCCC3)cc2)c2ccccc12 | 270 nM |  | 
11 | O=C(O)Cc1cnc(C(=O)c2ccc(C(=O)NCCc3ccc(Cl)cc3)cc2)c2ccccc12 | 12 nM |  | 
12 | O=C(O)Cc1cnc(C(=O)c2ccc(NC(=O)C3CC3)cc2)c2ccccc12 |  | 50 nM | 
13 | O=C(O)Cc1cnc(C(=O)c2ccc(C(=O)NCCc3ccc(Cl)c(Cl)c3)cc2)c2ccccc12 | 18 nM | 3.7 nM | 
14 | O=C(O)Cc1cnc(C(=O)c2ccc(NC(=O)CCc3ccc(Cl)c(Cl)c3)cc2)c2ccccc12 | 18 nM |  | 
15 | O=C(O)Cc1cnc(C(=O)c2ccc(NC(=O)CC34CC5CC(CC(C5)C3)C4)cc2)c2ccccc12 | 97 nM | 21 nM | 
16 | O=C(O)Cc1cnc(C(=O)c2ccc(NC(=O)c3ccc([N+](=O)[O-])cc3)cc2)c2ccccc12 | 28 nM | 9.9 nM | 
17 | CN(C)c1ccc(C(=O)Nc2ccc(C(=O)c3ncc(CC(=O)O)c4ccccc34)cc2)cc1 | 13 nM | 6.2 nM | 
18 | O=C(O)Cc1cnc(C(=O)c2ccc(NC(=O)C3CCOCC3)cc2)c2ccccc12 | > 1000 nM | 400 nM | 
19 | O=C(O)Cc1cnc(C(=O)c2ccc(C(=O)Nc3ccc(Cl)c(Cl)c3)cc2)c2ccccc12 | 13 nM |  | 
20 | O=C(O)Cc1cnc(C(=O)c2ccc(NC(=O)CC3CCCCC3)cc2)c2ccccc12 | 220 nM | 20 nM | 
21 | O=C(O)Cc1cnc(C(=O)c2ccc(NC(=O)c3ccc(OC(F)(F)F)cc3)cc2)c2ccccc12 | 8.7 nM | 11 nM | 
22 | O=C(O)Cc1cnc(C(=O)c2ccc(NC(=O)OCc3ccc(Cl)c(Cl)c3)cc2)c2ccccc12 | 5.2 nM | 6.7 nM | 

Next, values leading:

Row | IC50 [1] | IC50 [2] | IC50 [3] | SMILES
23 | 17 nM |  |  | COc1ccc(C(=O)Nc2ccc(C(=O)c3ncc(CC(=O)O)c4ccccc34)cc2)cc1
24 | 14 nM | 18 nM |  | O=C(O)Cc1cnc(C(=O)c2ccc(NC(=O)c3ccc(-c4ccccc4)cc3)cc2)c2ccccc12
25 |  | 48 nM |  | O=C(O)Cc1cnc(C(=O)c2ccc(NC(=O)c3ccccn3)cc2)c2ccccc12
26 | > 1000 nM |  |  | O=C(O)Cc1cnc(C(=O)c2ccc(NC(=O)c3ccccc3Cl)cc2)c2ccccc12
27 | 350 nM | 31 nM |  | O=C(O)Cc1cnc(C(=O)c2ccc(NC(=O)c3cccc4ccccc34)cc2)c2ccccc12
28 | > 1000 nM |  |  | O=C(O)Cc1cnc(C(=O)c2ccc(NC(=O)c3ccncc3)cc2)c2ccccc12
29 | 10 nM |  |  | O=C(O)Cc1cnc(C(=O)c2ccc(NC(=O)c3ccc4ccccc4c3)cc2)c2ccccc12
30 | 38 nM | 8.2 nM |  | O=C(O)Cc1cnc(C(=O)c2ccc(C(=O)Nc3ccc(Cl)cc3)cc2)c2ccccc12
31 | 9.7 nM |  |  | O=C(O)Cc1cnc(C(=O)c2ccc(NC(=O)c3cccc(Cl)c3)cc2)c2ccccc12
32 | 7.4 nM | 3.8 nM |  | O=C(O)Cc1cnc(C(=O)c2ccc(NC(=O)c3cc4ccccc4o3)cc2)c2ccccc12
33 | > 1000 nM | 7.8 nM |  | N#Cc1ccc(C(=O)Nc2ccc(C(=O)c3ncc(CC(=O)O)c4ccccc34)cc2)cc1
34 | 13 nM |  | 23 nM | O=C(O)Cc1cnc(C(=O)c2ccc(NC(=O)c3ccc(Cl)c(Cl)c3)cc2)c2ccccc12
35 | 9.1 nM |  |  | O=C(O)Cc1cnc(C(=O)c2ccc(NC(=O)c3ccc(Cl)cc3)cc2)c2ccccc12
36 | 4.2 nM |  |  | O=C(O)Cc1cnc(C(=O)c2ccc(NC(=O)c3cc4ccccc4[nH]3)cc2)c2ccccc12
37 | 18 nM | 5.2 nM |  | Cc1ccc(C(=O)Nc2ccc(C(=O)c3ncc(CC(=O)O)c4ccccc34)cc2)cc1
38 | 120 nM | 14 nM |  | O=C(O)Cc1cnc(C(=O)c2ccc(NC(=O)c3ccc(Oc4ccccc4)cc3)cc2)c2ccccc12
